Legend:
[1] = molecular target: DNA topoisomerase 2-alpha (Homo sapiens) (UniProt P11388); assay: Inhibition of full-length human recombinant topoisomerase 2-alpha mediated relaxation and cleavage of supercoiled pBR322 plasmid DNA to linear DNA by ethidium bromide staining based gel electrophoresis assay
Outline: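 Recombinant full-length human topoisomerase IIα with supercoiled pBR322 DNA at 37 °C. Components mixed on ice before drug addition. Complexes trapped with SDS; products run on ethidium bromide gels. Linear DNA identified against a HindIII-linearized marker; repeated on three days.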

[2] = tested on: OVCAR-4; assay: Cytotoxicity against human OVCAR4 cells assessed as cell growth at 50 uM by SRB assay; format: functional; conditions: read-out: Activity
[3] = tested on: TK-10; assay: Cytotoxicity against human TK10 cells assessed as cell growth at 50 uM by SRB assay; format: functional; conditions: read-out: Activity
[4] = tested on: MCF7; assay: Cytotoxicity against human MCF7 cells assessed as cell growth at 50 uM by SRB assay; format: functional; conditions: read-out: Activity
[5] = tested on: HCC 2998; assay: Cytotoxicity against human HCC2998 cells by SRB assay; format: functional
Outline: (§1)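 Measured in the NCI-60 human tumour cell line panel using five-dose testing. Growth was recorded at each dose for each cell line, and a GI50 was derived for each line.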

[6] = tested on: HCT-15; assay: Cytotoxicity against human HCT15 cells by SRB assay; format: functional; outline: as §1
[7] = tested on: SF-539; assay: Cytotoxicity against human SF539 cells by SRB assay; format: functional
Outline: (§2)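 NCI-60 panel screen; 5-dose testing giving GI50 per cell line, plus a single 10 µM one-dose test. Method details not given beyond the NCI screen.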

[8] = tested on: SNB-19; assay: Cytotoxicity against human SNB19 cells by SRB assay; format: functional; outline: as §2
[9] = tested on: UO-31; assay: Cytotoxicity against human UO31 cells by SRB assay; format: functional; outline: as §2
[10] = tested on: BT-549; assay: Cytotoxicity against human BT549 cells by SRB assay; format: functional
[11] = tested on: NCI-H322M; assay: Cytotoxicity against human NCI-H322M cells assessed as cell growth at 0.005 uM by SRB assay; format: functional; conditions: read-out: Activity
[12] = tested on: SW-620; assay: Cytotoxicity against human SW620 cells assessed as cell growth at 0.005 uM by SRB assay; format: functional; conditions: read-out: Activity
[13] = tested on: SF-268; assay: Cytotoxicity against human SF268 cells assessed as cell growth at 0.005 uM by SRB assay; format: functional; conditions: read-out: Activity
[14] = tested on: SK-MEL-5; assay: Cytotoxicity against human SK-MEL-5 cells assessed as cell growth at 0.005 uM by SRB assay; format: functional; conditions: read-out: Activity
[15] = tested on: T47D; assay: Cytotoxicity against human T47D cells assessed as cell growth at 0.005 uM by SRB assay; format: functional; conditions: read-out: Activity
[16] = tested on: HOP-62; assay: Cytotoxicity against human HOP62 cells assessed as cell growth at 0.05 uM by SRB assay; format: functional; conditions: read-out: Activity; outline: as §1
[17] = tested on: SNB-19; assay: Cytotoxicity against human SNB19 cells assessed as cell growth at 0.05 uM by SRB assay; format: functional; conditions: read-out: Activity
[18] = tested on: LOX IMVI; assay: Cytotoxicity against human LOXIMVI cells assessed as cell growth at 0.05 uM by SRB assay; format: functional; conditions: read-out: Activity
[19] = tested on: OVCAR-3; assay: Cytotoxicity against human OVCAR3 cells assessed as cell growth at 0.05 uM by SRB assay; format: functional; conditions: read-out: Activity
[20] = tested on: DU-145; assay: Cytotoxicity against human DU145 cells assessed as cell growth at 0.05 uM by SRB assay; format: functional; conditions: read-out: Activity; outline: as §1
[21] = tested on: MDA-MB-231; assay: Cytotoxicity against human MDA-MB-231/ATCC cells assessed as cell growth at 0.05 uM by SRB assay; format: functional; conditions: read-out: Activity
[22] = tested on: MOLT-4; assay: Cytotoxicity against human MOLT4 cells assessed as cell growth at 0.5 uM by SRB assay; format: functional; conditions: read-out: Activity
[23] = tested on: HOP-62; assay: Cytotoxicity against human HOP62 cells assessed as cell growth at 0.5 uM by SRB assay; format: functional; conditions: read-out: Activity; outline: as §1
[24] = tested on: NCI-H226; assay: Cytotoxicity against human NCI-H226 cells assessed as cell growth at 0.5 uM by SRB assay; format: functional; conditions: read-out: Activity
[25] = tested on: HCT-116; assay: Cytotoxicity against human HCT116 cells assessed as cell growth at 0.5 uM by SRB assay; format: functional; conditions: read-out: Activity; outline: as §1
[26] = tested on: SF-295; assay: Cytotoxicity against human SF295 cells assessed as cell growth at 0.5 uM by SRB assay; format: functional; conditions: read-out: Activity
[27] = tested on: SNB-75; assay: Cytotoxicity against human SNB75 cells assessed as cell growth at 0.5 uM by SRB assay; format: functional; conditions: read-out: Activity
[28] = tested on: SK-MEL-28; assay: Cytotoxicity against human SK-MEL-28 cells assessed as cell growth at 0.5 uM by SRB assay; format: functional; conditions: read-out: Activity
[29] = tested on: UACC-257; assay: Cytotoxicity against human UACC257 cells assessed as cell growth at 0.5 uM by SRB assay; format: functional; conditions: read-out: Activity
[30] = tested on: 786-0; assay: Cytotoxicity against human 786-0 cells assessed as cell growth at 0.5 uM by SRB assay; format: functional; conditions: read-out: Activity
[31] = tested on: RXF 393; assay: Cytotoxicity against human RXF393 cells assessed as cell growth at 0.5 uM by SRB assay; format: functional; conditions: read-out: Activity
[32] = tested on: NCI-H322M; assay: Cytotoxicity against human NCI-H322M cells assessed as cell growth at 5 uM by SRB assay; format: functional; conditions: read-out: Activity
[33] = tested on: SF-295; assay: Cytotoxicity against human SF295 cells assessed as cell growth at 5 uM by SRB assay; format: functional; conditions: read-out: Activity
[34] = tested on: SK-MEL-5; assay: Cytotoxicity against human SK-MEL-5 cells assessed as cell growth at 5 uM by SRB assay; format: functional; conditions: read-out: Activity
[35] = tested on: IGROV-1; assay: Cytotoxicity against human IGROV1 cells assessed as cell growth at 5 uM by SRB assay; format: functional; conditions: read-out: Activity
[36] = tested on: OVCAR-8; assay: Cytotoxicity against human OVCAR8 cells assessed as cell growth at 5 uM by SRB assay; format: functional; conditions: read-out: Activity
[37] = tested on: CCRF-CEM; assay: Cytotoxicity against human CCRF-CEM cells assessed as cell growth at 50 uM by SRB assay; format: functional; conditions: read-out: Activity
[38] = tested on: HL-60(TB); assay: Cytotoxicity against human HL-60(TB) cells assessed as cell growth at 50 uM by SRB assay; format: functional; conditions: read-out: Activity; outline: as §1
[39] = tested on: COLO 205; assay: Cytotoxicity against human COLO205 cells assessed as cell growth at 50 uM by SRB assay; format: functional; conditions: read-out: Activity
[40] = read-out: LC50 (the source's name)
[41] = read-out: pLC50 (the source's name) (converted)

Chain of DNA topoisomerase 2-alpha (Homo sapiens) (P11388 whole entry): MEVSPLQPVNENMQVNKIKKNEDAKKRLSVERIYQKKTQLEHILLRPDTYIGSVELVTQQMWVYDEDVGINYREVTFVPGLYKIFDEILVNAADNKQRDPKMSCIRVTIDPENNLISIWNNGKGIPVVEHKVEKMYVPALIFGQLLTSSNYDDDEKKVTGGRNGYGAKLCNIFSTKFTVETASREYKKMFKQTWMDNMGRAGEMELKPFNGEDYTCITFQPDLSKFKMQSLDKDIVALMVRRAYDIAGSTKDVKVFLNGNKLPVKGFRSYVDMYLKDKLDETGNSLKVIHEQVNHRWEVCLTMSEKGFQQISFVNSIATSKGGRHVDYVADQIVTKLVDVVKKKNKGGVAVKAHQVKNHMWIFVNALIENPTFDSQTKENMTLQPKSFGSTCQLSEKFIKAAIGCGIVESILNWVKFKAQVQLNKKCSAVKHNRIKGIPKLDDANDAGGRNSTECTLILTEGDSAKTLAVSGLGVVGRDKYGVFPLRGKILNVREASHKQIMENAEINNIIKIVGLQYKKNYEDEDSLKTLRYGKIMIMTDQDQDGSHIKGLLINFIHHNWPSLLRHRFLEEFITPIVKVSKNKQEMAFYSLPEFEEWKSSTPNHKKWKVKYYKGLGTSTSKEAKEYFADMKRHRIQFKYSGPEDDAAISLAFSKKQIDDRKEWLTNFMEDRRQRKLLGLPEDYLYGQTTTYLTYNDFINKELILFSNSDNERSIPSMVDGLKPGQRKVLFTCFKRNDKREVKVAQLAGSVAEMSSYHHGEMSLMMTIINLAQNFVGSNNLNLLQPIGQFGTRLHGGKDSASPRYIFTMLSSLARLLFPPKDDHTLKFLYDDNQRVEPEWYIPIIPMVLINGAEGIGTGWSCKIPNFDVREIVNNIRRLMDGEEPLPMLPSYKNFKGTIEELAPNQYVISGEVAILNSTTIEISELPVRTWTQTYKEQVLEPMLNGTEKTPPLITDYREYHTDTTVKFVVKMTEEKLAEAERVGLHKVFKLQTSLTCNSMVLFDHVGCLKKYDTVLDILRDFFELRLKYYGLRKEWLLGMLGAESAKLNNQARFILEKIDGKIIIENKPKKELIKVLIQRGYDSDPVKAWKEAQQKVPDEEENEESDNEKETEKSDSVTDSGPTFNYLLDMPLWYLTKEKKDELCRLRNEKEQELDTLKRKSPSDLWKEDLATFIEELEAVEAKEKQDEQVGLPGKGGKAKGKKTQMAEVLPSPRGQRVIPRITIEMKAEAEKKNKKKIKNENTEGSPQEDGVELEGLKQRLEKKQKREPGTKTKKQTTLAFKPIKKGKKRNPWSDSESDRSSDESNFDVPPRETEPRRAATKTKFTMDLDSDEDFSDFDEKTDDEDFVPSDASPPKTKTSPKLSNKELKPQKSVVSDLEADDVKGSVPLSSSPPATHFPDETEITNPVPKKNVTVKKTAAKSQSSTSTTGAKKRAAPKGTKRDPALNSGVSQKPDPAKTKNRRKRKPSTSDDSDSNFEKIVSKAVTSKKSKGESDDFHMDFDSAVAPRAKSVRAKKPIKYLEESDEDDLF

SMILES: COc1cc([C@@H]2c3cc4c(cc3[C@@H](NC(=O)CN3CCN(CCCCCCN5CCN(CC(=O)N[C@@H]6c7cc8c(cc7[C@@H](c7cc(OC)c(O)c(OC)c7)[C@H]7C(=O)OC[C@@H]76)OCO8)CC5)CC3)[C@H]3COC(=O)[C@H]23)OCO4)cc(OC)c1O
- Effect on topoisomerase 2-alpha DNA cleavage (qualitative) [1]: Dose-dependent effect
- growth at 50 µM [2]: 21%
- growth at 50 µM [3]: 63%
- growth at 50 µM [4]: 7%
- GI50 ([5]; read-out: GI50): 9.47 µM
- CC50 [5, 40]: > 50 µM
- TGI ([5]; read-out: TGI): 38.3 µM
- GI50 ([5]; read-out: pGI50 (converted)): 9.55 µM
- CC50 [5, 41]: > 50.1 µM
- TGI ([5]; read-out: pTGI (converted)): 38 µM
- GI50 ([6]; read-out: GI50): > 50 µM
- CC50 [6, 40]: > 50 µM
- TGI ([6]; read-out: TGI): > 50 µM
- GI50 ([6]; read-out: pGI50 (converted)): > 50.1 µM
- CC50 [6, 41]: > 50.1 µM
- TGI ([6]; read-out: pTGI (converted)): > 50.1 µM
- GI50 ([7]; read-out: GI50): 0.898 µM
- CC50 [7, 40]: > 50 µM
- TGI ([7]; read-out: TGI): 3.57 µM
- GI50 ([7]; read-out: pGI50 (converted)): 0.891 µM
- CC50 [7, 41]: > 50.1 µM
- TGI ([7]; read-out: pTGI (converted)): 3.55 µM
- GI50 ([8]; read-out: GI50): 1.03 µM
- CC50 [8, 40]: > 50 µM
- TGI ([8]; read-out: TGI): > 50 µM
- GI50 ([8]; read-out: pGI50 (converted)): 1.02 µM
- CC50 [8, 41]: > 50.1 µM
- TGI ([8]; read-out: pTGI (converted)): > 50.1 µM
- GI50 ([9]; read-out: GI50): > 50 µM
- CC50 [9, 40]: > 50 µM
- TGI ([9]; read-out: TGI): > 50 µM
- GI50 ([9]; read-out: pGI50 (converted)): > 50.1 µM
- CC50 [9, 41]: > 50.1 µM
- TGI ([9]; read-out: pTGI (converted)): > 50.1 µM
- GI50 ([10]; read-out: GI50): 0.757 µM
- CC50 [10, 40]: > 50 µM
- TGI ([10]; read-out: TGI): 4.24 µM
- GI50 ([10]; read-out: pGI50 (converted)): 0.759 µM
- CC50 [10, 41]: > 50.1 µM
- TGI ([10]; read-out: pTGI (converted)): 4.27 µM
- growth at 0.005 µM [11]: 98%
- growth at 0.005 µM [12]: 97%
- growth at 0.005 µM [13]: 97%
- growth at 0.005 µM [14]: 97%
- growth at 0.005 µM [15]: 97%
- growth at 0.05 µM [16]: 96%
- growth at 0.05 µM [17]: 95%
- growth at 0.05 µM [18]: 88%
- growth at 0.05 µM [19]: 108%
- growth at 0.05 µM [20]: 103%
- growth at 0.05 µM [21]: 94%
- growth at 0.5 µM [22]: 23%
- growth at 0.5 µM [23]: 98%
- growth at 0.5 µM [24]: 73%
- growth at 0.5 µM [25]: 60%
- growth at 0.5 µM [26]: 94%
- growth at 0.5 µM [27]: 61%
- growth at 0.5 µM [28]: 91%
- growth at 0.5 µM [29]: 108%
- growth at 0.5 µM [30]: 82%
- growth at 0.5 µM [31]: 91%
- growth at 5 µM [32]: 99%
- growth at 5 µM [33]: 50%
- growth at 5 µM [34]: 57%
- growth at 5 µM [35]: 74%
- growth at 5 µM [36]: 92%
- growth at 50 µM [37]: 7%
- growth at 50 µM [38]: -1%
- growth at 50 µM [39]: -3%

— ChEMBL document CHEMBL3588757, “Structure-based design, synthesis and biological testing of piperazine-linked bis-epipodophyllotoxin etoposide analogs” (Bioorg Med Chem, 2015)
